From ChEMBL document CHEMBL1165860, “Synthesis and potential cytotoxic activity of new phenanthrylphenol-pyrrolobenzodiazepines” (2010)
Calls of active or inactive are those of the source. The rule behind the calls is not given here.

Tests used:
MDA-MB-435 = experiment: Growth inhibition of human MDA-MB-435 cells after 24 hrs by MTT assay; format: functional; conditions: MDA-MB-435, 24 h
NCI-H522 = experiment: Growth inhibition of human NCI-H522 cells after 24 hrs by MTT assay; format: functional; conditions: NCI-H522, 24 h
OVCAR-8 = experiment: Growth inhibition of human OVCAR8 cells after 24 hrs by MTT assay; format: functional; conditions: OVCAR-8, 24 h
A549 = experiment: Growth inhibition of human A549 cells after 24 hrs by MTT assay; format: functional; conditions: A549, 24 h
MCF7 [1] = experiment: Increase of cytosolic cytochrome c level in human MCF7 cells at 4 uM after 24 hrs by Western blot analysis; format: functional, cell-based
In short: (§1)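 MCF-7 cells were grown in DMEM with 10% FCS and penicillin/streptomycin at 37 °C in 5% CO2, then treated for 24 h. Cells were lysed in ice-cold RIPA buffer with protease inhibitors and NaF. Protein was measured by Bradford assay, and 30 µg per lane was run on 12% SDS-PAGE and transferred to PVDF. Antibody steps: primary at 4 °C overnight, HRP secondary 1:2000, chemiluminescent detection.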

SF-539 = experiment: Growth inhibition of human SF539 cells after 24 hrs by MTT assay; format: functional; conditions: SF-539, 24 h
A498 = experiment: Growth inhibition of human A498 cells after 24 hrs by MTT assay; format: functional; conditions: A498, 24 h
[2] = Growth inhibition of human […] cells after 24 hrs by MTT assay; format: functional
MCF7 [3] = experiment: Cell cycle arrest in human MCF7 cells assessed as accumulation at G0 phase after 24 hrs using propidium iodide staining by flow cytometry; format: functional, cell-based
In short: (§2)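 MCF-7 cells were grown in DMEM with 10% fetal calf serum, penicillin and streptomycin, at 37 °C in 5% CO2. They were treated for 24 h at 2 and 4 µM, with DMSO-treated cells as controls. Cells were trypsinised, fixed in ice-cold 70% ethanol at 4 °C for 30 min, and RNaseA-treated at 37 °C for 30 min. Phases were read by flow cytometry.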

SW-620 = experiment: Growth inhibition of human SW620 cells after 24 hrs by MTT assay; format: functional; conditions: SW-620, 24 h
MCF7 [4] = experiment: Increase of PARP cleavage in human MCF7 cells at 4 uM after 24 hrs by Western blot analysis; format: functional, cell-based; in short: as §1
MDA-MB-231 = experiment: Growth inhibition of human MDA-MB-231 cells after 24 hrs by MTT assay; format: functional; conditions: MDA-MB-231, 24 h
SR = experiment: Growth inhibition of human SR cells after 24 hrs by MTT assay; format: functional
MCF7 [5] = experiment: Increase of cytosolic cytochrome c level in human MCF7 cells at 2 uM after 24 hrs by Western blot analysis; format: functional, cell-based; in short: as §1
NCI-H322M = experiment: Growth inhibition of human NCI-H322M cells after 24 hrs by MTT assay; format: functional
HCC 2998 = experiment: Growth inhibition of human HCC2998 cells after 24 hrs by MTT assay; format: functional; conditions: HCC 2998, 24 h
HT-29 = experiment: Growth inhibition of human HT-29 cells after 24 hrs by MTT assay; format: functional; conditions: HT-29, 24 h
M14 = experiment: Growth inhibition of human M14 cells after 24 hrs by MTT assay; format: functional; conditions: M14, 24 h
MCF7 [6] = experiment: Cell cycle arrest in human MCF7 cells assessed as accumulation at S phase at 4 uM after 24 hrs using propidium iodide staining by flow cytometry; format: functional; in short: as §2
SNB-19 = experiment: Growth inhibition of human SNB19 cells after 24 hrs by MTT assay; format: functional; conditions: SNB-19, 24 h
786-0 = experiment: Growth inhibition of human 786-0 cells after 24 hrs by MTT assay; format: functional; conditions: 786-0, 24 h
UACC-62 = experiment: Growth inhibition of human UACC62 cells after 24 hrs by MTT assay; format: functional; conditions: UACC-62, 24 h
NCI/ADR-RES = experiment: Growth inhibition of human NCI/ADR-RES cells after 24 hrs by MTT assay; format: functional
MCF7 [7] = experiment: Induction of apoptosis in human MCF7 cells assessed as increase of caspase 8 activation at 2 uM after 1 hr by […] method; format: functional, cell-based
In short: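 Colorimetric caspase-8 kit on lysates of treated MCF-7 cells. The IETD-pNA substrate was incubated with cell lysate at 37 °C for 1 h, and absorbance was read at 405 nm. Untreated cells served as the control.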

SK-MEL-28 = experiment: Growth inhibition of human SK-MEL-28 cells after 24 hrs by MTT assay; format: functional; conditions: SK-MEL-28, 24 h
CCRF-CEM = experiment: Growth inhibition of human CCRF-CEM cells after 24 hrs by MTT assay; format: functional
HCT-15 = experiment: Growth inhibition of human HCT15 cells after 24 hrs by MTT assay; format: functional; conditions: HCT-15, 24 h
NCI-H23 = experiment: Growth inhibition of human NCI-H23 cells after 24 hrs by MTT assay; format: functional; conditions: NCI-H23, 24 h
SK-OV-3 = experiment: Growth inhibition of human SKOV3 cells after 24 hrs by MTT assay; format: functional; conditions: SK-OV-3, 24 h
Nucleic Acid = experiment: Inhibition of Escherichia coli pBR322 DNA cleavage at 16 uM after 16 hrs by RED100-restriction endonuclease digestion assay; format: nucleic-acid assay
In short: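 pBR322 DNA was preincubated with compound at final 2, 4, 8, 16 and 32 µM for 16 h at 37 °C. BamHI (10 U/µl) in BamHI buffer was then added for 2 h at 37 °C. Products were separated on agarose in 0.5× Tris–acetate EDTA at 80 V for 1 h and stained with ethidium bromide. Cut and uncut DNA served as controls.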

OVCAR-5 = experiment: Growth inhibition of human OVCAR5 cells after 24 hrs by MTT assay; format: functional; conditions: OVCAR-5, 24 h
MCF7 [8] = experiment: Cell cycle arrest in human MCF7 cells assessed as accumulation at G0 phase at 4 uM after 24 hrs using propidium iodide staining by flow cytometry; format: functional; in short: as §2
HOP-62 = experiment: Growth inhibition of human HOP62 cells after 24 hrs by MTT assay; format: functional; conditions: HOP-62, 24 h
NCI-H226 = experiment: Growth inhibition of human NCI-H226 cells after 24 hrs by MTT assay; format: functional; conditions: NCI-H226, 24 h
MCF7 [9] = experiment: Cytotoxicity against human MCF7 cells at 4 uM after 24 hrs by MTT assay relative to control; format: functional, cell-based
In short: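 MCF-7 cells were seeded at 10,000 cells/well in DMEM with 10% fetal calf serum. They were exposed to 0.5, 1, 2 and 4 µM for 24 h. MTT reduction to formazan was read at 570 nm, with untreated controls taken as 100% viability. DMSO-treated cells served as an additional control.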

OVCAR-4 = experiment: Growth inhibition of human OVCAR4 cells after 24 hrs by MTT assay; format: functional; conditions: OVCAR-4, 24 h
MCF7 [10] = experiment: Cell cycle arrest in human MCF7 cells assessed as accumulation at G2/M phase at 2 uM after 24 hrs using propidium iodide staining by flow cytometry; format: functional; in short: as §2
KM12 = experiment: Growth inhibition of human KM12 cells after 24 hrs by MTT assay; format: functional; conditions: KM12, 24 h

Compound: COc1cc2c(cc1OCCCOc1ccc(-c3cc4ccccc4c4ccccc34)cc1)N=C[C@@H]1CCCN1C2=O
- GI50 (MDA-MB-435): 240 nM
- GI50 (NCI-H522): 120 nM
- GI50 (OVCAR-8): 420 nM
- GI50 (A549): 720 nM
- Activity (MCF7 [1]): Active
- GI50 (SF-539): 1760 nM
- GI50 (A498): 690 nM
- GI50 [2]: 190 nM
- Activity (MCF7 [3]): Dose-dependent effect
- GI50 (SW-620): 510 nM
- Activity (MCF7 [4]): Active
- GI50 (MDA-MB-231): 290 nM
- GI50 (SR): 220 nM
- Activity (MCF7 [5]): Active
- GI50 (NCI-H322M): 1590 nM
- GI50 (HCC 2998): 1210 nM
- GI50 (HT-29): 890 nM
- GI50 (M14): 570 nM
- Activity (MCF7 [6]): 13.05%
- GI50 (SNB-19): 1160 nM
- GI50 (786-0): 700 nM
- GI50 (UACC-62): 630 nM
- GI50 (NCI/ADR-RES): 1670 nM
- Activity (MCF7 [7]): Active
- GI50 (SK-MEL-28): 1260 nM
- GI50 (CCRF-CEM): 130 nM
- GI50 (HCT-15): 1180 nM
- GI50 (NCI-H23): 1410 nM
- GI50 (SK-OV-3): 1560 nM
- inhibition (Nucleic Acid): 100%
- GI50 (OVCAR-5): 1200 nM
- Activity (MCF7 [8]): 8.35%
- GI50 (HOP-62): 1000 nM
- GI50 (NCI-H226): 1170 nM
- Activity (MCF7 [9]): Active
- GI50 (OVCAR-4): 580 nM
- Activity (MCF7 [10]): 10.7%
- GI50 (KM12): 780 nM
